Laboratory results taken from publication PMC6791425 (Oncoimmunology, 2019).

Legend:
[1] = target: PSMA expressed on LNCaP cells (Homo sapiens, UniProt Q04609); experiment: competitive cell-binding assay with PSMA-positive LNCaP cells
[2] = biodistribution analysis in LNCaP tumor-bearing mice; assay type: in vivo, NMRI nu/nu mice; settings: high molar activity, approximately 10 MBq
In short: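 Mice bearing LNCaP tumours (100–500 mm3) were injected with approximately 10 MBq of the 68Ga-labelled test compound, giving groups at high molar activity (low peptide amount) and low molar activity (high peptide amount). Organ distribution was determined in three mice per condition. Labelling was done at pH 4.2, 98°C, for 10 min in HEPES.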

Chain of PSMA expressed on LNCaP cells (Q04609 whole entry): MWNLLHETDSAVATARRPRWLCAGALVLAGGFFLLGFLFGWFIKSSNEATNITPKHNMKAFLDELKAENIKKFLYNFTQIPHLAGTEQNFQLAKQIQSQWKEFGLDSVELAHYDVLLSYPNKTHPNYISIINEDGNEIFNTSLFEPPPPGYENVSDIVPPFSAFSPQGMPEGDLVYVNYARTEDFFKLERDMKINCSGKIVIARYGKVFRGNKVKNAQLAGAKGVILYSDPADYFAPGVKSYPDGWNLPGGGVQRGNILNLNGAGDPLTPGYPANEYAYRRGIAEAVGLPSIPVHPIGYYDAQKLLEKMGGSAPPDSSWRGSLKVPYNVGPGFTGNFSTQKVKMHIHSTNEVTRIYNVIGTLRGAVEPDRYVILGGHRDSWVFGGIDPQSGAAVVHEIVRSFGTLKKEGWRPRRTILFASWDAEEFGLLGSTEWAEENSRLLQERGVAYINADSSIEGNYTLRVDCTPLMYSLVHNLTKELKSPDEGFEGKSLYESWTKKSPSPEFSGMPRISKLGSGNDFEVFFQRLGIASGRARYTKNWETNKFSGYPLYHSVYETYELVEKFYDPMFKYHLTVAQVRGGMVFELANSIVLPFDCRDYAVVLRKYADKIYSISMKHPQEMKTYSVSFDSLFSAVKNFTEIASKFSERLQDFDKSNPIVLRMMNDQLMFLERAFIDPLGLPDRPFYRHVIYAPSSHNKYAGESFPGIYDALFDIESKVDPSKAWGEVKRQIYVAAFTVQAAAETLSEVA

IC50 [1]	Tumor ([2]; LNCaP tumor)	Adrenals [2]	BAT [2]	Blood [2]	Brain [2]	Femur [2]	Heart [2]	Kidneys [2]	Liver [2]	Lung [2]	Muscle [2]	Pancreas [2]	Ratio tumor/muscle [2]	Skin [2]	Spleen [2]	Subm. gl. [2]	Testes [2]	WAT [2]	Compound
14.8 ± 1.2 nM	–	–	–	–	–	–	–	–	–	–	–	–	–	–	–	–	–	–	O=C(O)CCc1ccc(O)c(CN(CCN(CC(=O)O)Cc2cc(CCC(=O)NCCCCCC(=O)NCCCC[C@H](NC(=O)N[C@@H](CCC(=O)O)C(=O)O)C(=O)O)ccc2O)CC(=O)O)c1 [PSMA-11]
–	2.99 SUV (g/g)	3.11 SUV (g/g)	0.10 SUV (g/g)	0.06 SUV (g/g)	0.01 SUV (g/g)	0.04 SUV (g/g)	0.09 SUV (g/g)	50.79 SUV (g/g)	0.11 SUV (g/g)	0.45 SUV (g/g)	0.04 SUV (g/g)	0.29 SUV (g/g)	70.87	0.09 SUV (g/g)	1.53 SUV (g/g)	0.29 SUV (g/g)	0.22 SUV (g/g)	0.33 SUV (g/g)	O=C([O-])CN(CCN(CC(=O)[O-])Cc1cc(CCC(=O)NCCCCCC(=O)NCCCC[C@H](NC(=O)N[C@@H](CCC(=O)O)C(=O)O)C(=O)O)ccc1[O-])Cc1cc(CCC(=O)O)ccc1[O-].[68Ga+3].[OH3+] [[^68Ga]Ga-PSMA-11]
